Screens from PubChem BioAssay.
An excerpt weighted towards active compounds, which were near 2.2% of everything screened.
bCat nuc transl: beta-catenin nuclear translocation modulation | HeLa beta-catenin nuclear translocation, immunofluorescence imaging | nuclear translocation activity, % at 5 µM | 190,000 tested, 0.3% active | AID 1665;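 active means nuclear translocation activity above 50% at 5 µM, with a well cell count of 50 or more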;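 further: per-cell ratio of nuclear to cytoplasmic median beta-catenin stain intensity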
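System: HeLa cells, endogenous beta-catenin; compound dosing: 5 µM primary single dose, 0.1% DMSO, 0.02–20 µM confirmation series; incubation: 24 h compound exposure at 37°C, 5% CO2; signal: beta-catenin immunofluorescence imaging with DAPI; evaluation: % activation, nuclear-to-cytoplasmic median beta-catenin signal ratio per cell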
APP transl inh: APP translation inhibition; 190,000 tested, 0.82% active; inhibition, % at 2 µM; SH-SY5Y APP 5'UTR-luciferase reporter, luminescence; AID 1285;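 active means inhibition above a set limit, derived from the sample mean plus 3 SD, cut at about 45% in these data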
IEC-6 tox: kills IEC-6 intestinal cells in KLF5 counter-screen | IEC-6 cytotoxicity, luminescence viability | 290,000 tested, 0.78% active | inhibition, % at 5 µM | AID 1825; in the data active means inhibition above about 22%
BaF3 parental: counter-screen for JAK2V617F inhibitors: parental Ba/F3 viability inhibitors; CellTiter-Glo ATP luminescence; inhibition, % at 5.6 µM; 220,000 tested, 1.1% active; AID 1486;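 active means inhibition above a per-campaign cutoff, the mean inhibition of all tested compounds plus 3 SD, cut at about 27% in these data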
MT stabilize HCS: microtubule stabilizers in HeLa cells | % tubulin-high responders, % at 10 µM | 200,000 tested, 0.83% active | HeLa tubulin immunostaining HCS, 24 h; share of cells brighter than vehicle mean+2SD;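 active means plate Z-score above 3 for both tubulin-high and condensed-nucleus cell shares, with cell loss under 80%, at 10 µM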;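 further: anti alpha tubulin signal scored within the nucleus-defined area of each cell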
Ba/F3 V617F tox: lowers viability of Ba/F3 cells expressing EpoR and JAK2V617F; inhibition, % at 5.6 µM; ATP luminescence; 220,000 tested, 1.1% active; AID 1446;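 active means inhibition above the campaign mean plus 3 SD over all tested compounds, cut at about 24% in these data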;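 further: cytokine-independent growth of Ba/F3 cells driven by EpoR plus mutant JAK2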
Numbers stand for hits.

Screening Cc1ccc(NC(=O)C2CCN(S(=O)(=O)c3ccc4c(c3)CCCC(=O)N4)CC2)c(Br)c1 returned IEC-6 tox inactive.
O=C(O)CCn1nnc(-c2cccs2)n1 was read as bCat nuc transl inactive, APP transl inh inactive, IEC-6 tox inactive, BaF3 parental inactive, MT stabilize HCS inactive and Ba/F3 V617F tox inactive.
`C[N+]1(CCCOC(=O)C2(c3ccccc3)CCCC2)CCOCC1` gave bCat nuc transl inactive, APP transl inh inactive, IEC-6 tox inactive, BaF3 parental 58, MT stabilize HCS inactive and Ba/F3 V617F tox inactive.
`COC(=O)Cn1nc(-c2ccc(C)cc2)c2ccccc2c1=O` gave bCat nuc transl inactive, APP transl inh inactive, IEC-6 tox inactive, BaF3 parental inactive, MT stabilize HCS inactive and Ba/F3 V617F tox inactive.
For CCOC(=O)c1c(C)[nH]c(C)c1S(=O)(=O)NCC(=O)Nc1ccccn1 the results were IEC-6 tox inactive.
For O=C(NNc1ncnc2ccccc12)c1cccc(Cl)c1 the results were bCat nuc transl inactive, IEC-6 tox inactive, BaF3 parental inactive and Ba/F3 V617F tox inactive.
Screening CCN1CCc2c(C#N)c(NCc3ccccc3)nc(N(CC)CC)c2C1 returned bCat nuc transl inactive, APP transl inh inactive, IEC-6 tox inactive, BaF3 parental 50, MT stabilize HCS inactive and Ba/F3 V617F tox inactive.
Screening COc1cc(C2Nc3ccc4ncccc4c3C3=C2C(=O)CCC3)ccc1O (centres undefined) returned bCat nuc transl inactive, APP transl inh inactive, IEC-6 tox inactive, BaF3 parental inactive, MT stabilize HCS 27 and Ba/F3 V617F tox inactive.
CC(=O)N(CCc1ccccc1C)Cc1cc2ccc(C)cc2[nH]c1=O was read as IEC-6 tox inactive.
O=C(c1cccc(Br)c1)N1CCN(C(=O)N2CCOCC2)CC1 was read as bCat nuc transl inactive, APP transl inh 63, IEC-6 tox inactive, BaF3 parental inactive, MT stabilize HCS inactive and Ba/F3 V617F tox inactive.
C=CC[n+]1c(-c2ccc(C)cc2)csc1Nc1ccc(NC(C)=O)cc1 was read as bCat nuc transl inactive, APP transl inh 50, IEC-6 tox inactive, BaF3 parental inactive, MT stabilize HCS inactive and Ba/F3 V617F tox inactive.
For COc1ccc(-c2nc3ccc(N4CCCC4)cc3c(=O)[nH]2)cc1OC the results were bCat nuc transl inactive, APP transl inh inactive, IEC-6 tox inactive, BaF3 parental inactive, MT stabilize HCS 15 and Ba/F3 V617F tox inactive.
Cc1cccc(/C=C\c2nc3ccccc3c(=O)[nH]2)c1 was read as bCat nuc transl inactive, APP transl inh inactive, IEC-6 tox inactive, BaF3 parental inactive, MT stabilize HCS 12 and Ba/F3 V617F tox inactive.
Cc1nn(CC(=O)Nc2ccc(S(=O)(=O)N(C)C)cc2)c(C)c1[N+](=O)[O-] was read as bCat nuc transl inactive, APP transl inh inactive, IEC-6 tox inactive, BaF3 parental inactive, MT stabilize HCS inactive and Ba/F3 V617F tox inactive.
For Cc1cccn2cc(-c3cc4ccccc4oc3=O)nc12 the results were bCat nuc transl inactive, APP transl inh inactive, IEC-6 tox inactive, BaF3 parental 89.8, MT stabilize HCS inactive and Ba/F3 V617F tox inactive.
`COc1ccc(-n2nnnc2S(=O)(=O)Cc2ccc(C(=O)O)cc2)cc1` gave APP transl inh inactive, IEC-6 tox inactive, BaF3 parental inactive, MT stabilize HCS inactive and Ba/F3 V617F tox inactive.
`COCc1cc(CN2CCCC2)c(O)c2ncccc12` gave bCat nuc transl inactive, APP transl inh inactive, IEC-6 tox inactive, BaF3 parental 59.4, MT stabilize HCS inactive and Ba/F3 V617F tox 71.8.
`COc1ccccc1NC1=C(N2CCCCC2)C(=O)c2ccccc2C1=O` gave bCat nuc transl inactive, APP transl inh inactive, IEC-6 tox inactive, BaF3 parental 100, MT stabilize HCS inactive and Ba/F3 V617F tox 101.
COc1ccc(OC)c(/C=C/C(=O)N(C)CC(=O)Nc2cc(C)ccc2C)c1 was read as bCat nuc transl inactive, APP transl inh 66, IEC-6 tox inactive, BaF3 parental inactive, MT stabilize HCS inactive and Ba/F3 V617F tox inactive.
For CCc1ccc(C(=O)N/N=C(\C)c2cccnc2)s1 the results were IEC-6 tox inactive.
Nc1ccc(-c2nc3ccc(N)cc3[nH]2)cc1 was read as bCat nuc transl inactive, APP transl inh inactive, IEC-6 tox inactive, BaF3 parental inactive, MT stabilize HCS inactive and Ba/F3 V617F tox inactive.
